Results: ChEMBL document CHEMBL1155278, “3,4-Diaryl-isoxazoles and -imidazoles as potent dual inhibitors of p38alpha mitogen activated protein kinase and casein kinase 1delta” (J Med Chem, 2009)

Legend:
[1] = target: RAC-beta serine/threonine-protein kinase (Homo sapiens) (UniProt P31751); assay: Inhibition of PKBbeta assessed as residual activity at 0.1 uM by Cherenkov counting relative to control in presence of 50 uM ATP
Summary of the method: (§1)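 Single-concentration screen at 0.1 μM in a 76-kinase panel. ATP for each kinase was set near its Km for ATP. Residual activity is given as a percentage of control assays without compound, mean of n = 3 ± SD.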

[2] = target: Serine/threonine-protein kinase 26 (Homo sapiens) (UniProt Q9P289); assay: Inhibition of MST4 assessed as residual activity at 0.1 uM by Cherenkov counting relative to control in presence of 20 uM ATP
Summary of the method: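 Single-concentration selectivity screen at 0.1 μM against a panel of 76 protein kinases. Each kinase was run at an ATP level approximating its Km for ATP. Output is mean residual activity as % of the control assay without compound, n = 3 ± SD.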

[3] = target: T1, Dual specificity tyrosine-phosphorylation-regulated kinase 2 (Homo sapiens) (UniProt Q92630); assay: Inhibition of DYRK2 assessed as residual activity at 0.1 uM by Cherenkov counting relative to control in presence of 50 uM ATP
T1 sequence (whole entry): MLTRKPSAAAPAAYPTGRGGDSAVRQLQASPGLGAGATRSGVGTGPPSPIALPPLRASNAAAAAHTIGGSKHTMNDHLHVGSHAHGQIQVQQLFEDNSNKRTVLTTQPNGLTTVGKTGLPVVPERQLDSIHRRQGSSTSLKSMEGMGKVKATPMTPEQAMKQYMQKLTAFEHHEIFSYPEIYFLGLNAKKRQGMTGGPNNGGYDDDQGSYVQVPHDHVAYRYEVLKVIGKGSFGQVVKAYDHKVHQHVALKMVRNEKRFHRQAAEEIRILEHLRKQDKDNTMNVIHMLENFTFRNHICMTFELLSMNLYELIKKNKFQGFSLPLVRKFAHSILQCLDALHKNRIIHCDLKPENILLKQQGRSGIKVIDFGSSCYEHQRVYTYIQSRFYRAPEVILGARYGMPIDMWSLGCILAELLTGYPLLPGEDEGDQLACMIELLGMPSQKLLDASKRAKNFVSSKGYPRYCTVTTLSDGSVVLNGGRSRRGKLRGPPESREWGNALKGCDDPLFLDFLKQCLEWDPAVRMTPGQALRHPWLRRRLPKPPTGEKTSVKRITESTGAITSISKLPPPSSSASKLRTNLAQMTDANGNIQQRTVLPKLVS
Summary of the method: (§2)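 Single-concentration screen at 0.1 µM across a panel of 76 protein kinases. Each kinase was run at an ATP concentration approximating its ATP Km. Results are % mean residual activity versus control assays without compound (n = 3 ± SD).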

[4] = target: T2, Eukaryotic elongation factor 2 kinase (Homo sapiens) (UniProt O00418); assay: Inhibition of EF2K assessed as residual activity at 0.1 uM by Cherenkov counting relative to control in presence of 5 uM ATP; summary of the method: as §2
T2 sequence (whole entry): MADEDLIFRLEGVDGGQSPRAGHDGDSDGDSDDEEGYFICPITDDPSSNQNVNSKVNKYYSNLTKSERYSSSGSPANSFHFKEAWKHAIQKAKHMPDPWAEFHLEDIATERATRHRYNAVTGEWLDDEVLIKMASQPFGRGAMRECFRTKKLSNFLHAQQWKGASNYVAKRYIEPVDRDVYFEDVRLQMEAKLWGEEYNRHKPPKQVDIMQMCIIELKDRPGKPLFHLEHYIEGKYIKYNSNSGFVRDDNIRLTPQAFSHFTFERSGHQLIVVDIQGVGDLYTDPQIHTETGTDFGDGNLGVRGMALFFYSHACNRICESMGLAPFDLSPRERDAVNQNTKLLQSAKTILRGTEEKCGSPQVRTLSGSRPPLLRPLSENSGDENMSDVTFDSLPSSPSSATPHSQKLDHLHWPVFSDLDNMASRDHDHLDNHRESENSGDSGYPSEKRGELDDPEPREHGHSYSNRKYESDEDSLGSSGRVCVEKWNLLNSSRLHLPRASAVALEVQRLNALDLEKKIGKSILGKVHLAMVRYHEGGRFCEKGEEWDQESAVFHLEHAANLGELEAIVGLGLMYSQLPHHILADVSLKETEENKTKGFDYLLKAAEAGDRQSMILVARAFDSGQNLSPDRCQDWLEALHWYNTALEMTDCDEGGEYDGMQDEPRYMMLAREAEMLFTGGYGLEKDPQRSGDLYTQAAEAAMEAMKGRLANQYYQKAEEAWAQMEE

[5] = target: Proto-oncogene tyrosine-protein kinase Src (Homo sapiens) (UniProt P12931); assay: Inhibition of Src assessed as residual activity at 0.1 uM by Cherenkov counting relative to control in presence of 50 uM ATP; summary of the method: as §1
[6] = target: Aurora kinase C (Homo sapiens) (UniProt Q9UQB9); assay: Inhibition of Aurora C assessed as residual activity at 10 uM by Cherenkov counting relative to control
Summary of the method: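 Single-point profiling at 10 µM in a panel of 78 protein kinases. Kinase activity is expressed as a percentage relative to control assays without compound.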

[7] = target: Serine/threonine-protein kinase PAK 4 (Homo sapiens) (UniProt O96013); assay: Inhibition of PAK4 assessed as residual activity at 10 uM by Cherenkov counting relative to control in presence of 5 uM ATP
Serine/threonine-protein kinase PAK 4 (Homo sapiens), sequence (O96013 whole entry, looked up): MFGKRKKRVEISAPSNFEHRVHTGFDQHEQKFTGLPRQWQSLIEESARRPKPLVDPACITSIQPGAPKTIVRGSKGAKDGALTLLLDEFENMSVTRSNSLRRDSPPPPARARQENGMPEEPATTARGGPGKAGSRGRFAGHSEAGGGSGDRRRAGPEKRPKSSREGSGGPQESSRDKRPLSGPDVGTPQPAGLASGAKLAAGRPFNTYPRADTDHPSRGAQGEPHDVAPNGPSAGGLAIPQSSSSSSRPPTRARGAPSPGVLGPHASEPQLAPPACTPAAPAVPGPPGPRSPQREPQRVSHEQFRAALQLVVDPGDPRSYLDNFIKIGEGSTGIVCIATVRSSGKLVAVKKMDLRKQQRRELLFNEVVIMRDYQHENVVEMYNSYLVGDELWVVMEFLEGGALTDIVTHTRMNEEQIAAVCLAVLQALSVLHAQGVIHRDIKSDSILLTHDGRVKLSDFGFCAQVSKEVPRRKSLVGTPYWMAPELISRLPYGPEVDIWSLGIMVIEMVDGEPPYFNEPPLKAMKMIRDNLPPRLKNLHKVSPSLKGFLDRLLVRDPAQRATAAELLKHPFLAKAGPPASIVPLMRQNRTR

Serine/threonine-protein kinase 26 (Homo sapiens), sequence (Q9P289 2-416 limits assumed): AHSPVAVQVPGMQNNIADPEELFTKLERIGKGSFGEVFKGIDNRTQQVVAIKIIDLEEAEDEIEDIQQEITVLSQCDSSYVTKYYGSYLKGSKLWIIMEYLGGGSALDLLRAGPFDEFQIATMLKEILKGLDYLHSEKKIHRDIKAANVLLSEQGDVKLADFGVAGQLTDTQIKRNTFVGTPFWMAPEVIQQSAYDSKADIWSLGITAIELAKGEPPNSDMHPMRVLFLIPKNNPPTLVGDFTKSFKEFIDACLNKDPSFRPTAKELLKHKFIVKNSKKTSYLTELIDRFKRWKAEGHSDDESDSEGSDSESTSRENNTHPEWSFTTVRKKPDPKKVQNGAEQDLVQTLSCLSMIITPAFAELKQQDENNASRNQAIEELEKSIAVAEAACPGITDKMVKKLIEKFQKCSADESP
RAC-beta serine/threonine-protein kinase (Homo sapiens), sequence (P31751 whole entry): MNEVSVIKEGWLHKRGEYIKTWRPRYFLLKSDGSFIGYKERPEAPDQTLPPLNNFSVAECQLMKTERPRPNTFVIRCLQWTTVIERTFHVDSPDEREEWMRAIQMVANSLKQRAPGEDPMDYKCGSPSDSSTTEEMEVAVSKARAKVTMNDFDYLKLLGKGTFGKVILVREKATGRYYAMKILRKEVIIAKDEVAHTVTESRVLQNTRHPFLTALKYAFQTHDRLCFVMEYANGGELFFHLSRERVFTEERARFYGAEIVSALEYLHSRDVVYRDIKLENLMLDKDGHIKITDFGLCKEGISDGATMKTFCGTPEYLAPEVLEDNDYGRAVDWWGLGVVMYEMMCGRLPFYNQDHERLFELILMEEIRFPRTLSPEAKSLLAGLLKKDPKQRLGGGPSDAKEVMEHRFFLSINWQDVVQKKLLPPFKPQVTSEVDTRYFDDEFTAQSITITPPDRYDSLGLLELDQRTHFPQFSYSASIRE
Aurora kinase C (Homo sapiens), sequence (Q9UQB9 whole entry): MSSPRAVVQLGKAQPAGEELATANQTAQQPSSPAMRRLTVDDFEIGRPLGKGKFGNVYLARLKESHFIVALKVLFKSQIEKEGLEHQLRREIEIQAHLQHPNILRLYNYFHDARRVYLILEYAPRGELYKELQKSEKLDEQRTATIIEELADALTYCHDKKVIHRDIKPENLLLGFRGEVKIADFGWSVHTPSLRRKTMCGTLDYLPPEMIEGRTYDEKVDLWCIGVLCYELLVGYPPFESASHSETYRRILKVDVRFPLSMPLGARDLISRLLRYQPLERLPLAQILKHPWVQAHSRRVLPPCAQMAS
Proto-oncogene tyrosine-protein kinase Src (Homo sapiens), sequence (P12931 2-536 limits assumed): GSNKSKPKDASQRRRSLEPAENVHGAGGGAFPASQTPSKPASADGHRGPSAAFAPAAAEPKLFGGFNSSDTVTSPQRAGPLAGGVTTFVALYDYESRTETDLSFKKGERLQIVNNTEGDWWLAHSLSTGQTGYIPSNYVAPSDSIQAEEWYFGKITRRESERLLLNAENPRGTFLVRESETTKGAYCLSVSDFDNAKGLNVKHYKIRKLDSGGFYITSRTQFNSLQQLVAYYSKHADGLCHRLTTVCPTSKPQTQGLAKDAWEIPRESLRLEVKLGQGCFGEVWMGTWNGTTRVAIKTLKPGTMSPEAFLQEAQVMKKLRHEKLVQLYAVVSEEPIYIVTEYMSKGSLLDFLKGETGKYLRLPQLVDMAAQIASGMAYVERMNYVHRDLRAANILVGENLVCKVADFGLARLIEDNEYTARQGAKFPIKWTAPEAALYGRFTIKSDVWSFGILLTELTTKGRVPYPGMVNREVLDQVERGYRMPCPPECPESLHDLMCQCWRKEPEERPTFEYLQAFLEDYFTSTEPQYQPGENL

| Activity [1] [%] | Activity [2] [%] | Activity [3] [%] | Activity [4] [%] | Activity [5] [%] | Activity [6] [%] | Activity [7] [%] | SMILES |
| --- | --- | --- | --- | --- | --- | --- | --- |
| 100 | 86 | 101 | 102 | 63 |  |  | COc1ccc(/C=C/C(=O)Nc2cc(-c3[nH]c([S+](C)[O-])nc3-c3ccc(F)cc3)ccn2)c(OC)c1 (centres undefined) |
|  |  |  |  |  | 35 | 107 | CC(C)c1noc(-c2ccc(F)cc2)c1-c1ccncc1 |
|  |  |  |  |  | 110 | 106 | CC(C)c1onc(-c2ccc(F)cc2)c1-c1ccncc1 |
| 98 | 90 | 82 | 100 | 49 |  |  | COc1ccc(/C=C/C(=O)Nc2cc(-c3[nH]c(SC)nc3-c3ccc(F)cc3)ccn2)c(OC)c1 |
